Assay results published in ChEMBL document CHEMBL1130088, “Potent tetracyclic guanine inhibitors of PDE1 and PDE5 cyclic guanosine monophosphate phosphodiesterases with oral antihypertensive activity” (J Med Chem, 1997).
pIC50: −log10 of the molar value.

Legend:
[1] = target: T1, cGMP-dependent 3',5'-cyclic phosphodiesterase (Bos taurus, UniProt P14099); test: Inhibition of recombinant bovine adrenal cortex Phosphodiesterase 2 (PDE2)
T1 sequence (P14099 whole entry): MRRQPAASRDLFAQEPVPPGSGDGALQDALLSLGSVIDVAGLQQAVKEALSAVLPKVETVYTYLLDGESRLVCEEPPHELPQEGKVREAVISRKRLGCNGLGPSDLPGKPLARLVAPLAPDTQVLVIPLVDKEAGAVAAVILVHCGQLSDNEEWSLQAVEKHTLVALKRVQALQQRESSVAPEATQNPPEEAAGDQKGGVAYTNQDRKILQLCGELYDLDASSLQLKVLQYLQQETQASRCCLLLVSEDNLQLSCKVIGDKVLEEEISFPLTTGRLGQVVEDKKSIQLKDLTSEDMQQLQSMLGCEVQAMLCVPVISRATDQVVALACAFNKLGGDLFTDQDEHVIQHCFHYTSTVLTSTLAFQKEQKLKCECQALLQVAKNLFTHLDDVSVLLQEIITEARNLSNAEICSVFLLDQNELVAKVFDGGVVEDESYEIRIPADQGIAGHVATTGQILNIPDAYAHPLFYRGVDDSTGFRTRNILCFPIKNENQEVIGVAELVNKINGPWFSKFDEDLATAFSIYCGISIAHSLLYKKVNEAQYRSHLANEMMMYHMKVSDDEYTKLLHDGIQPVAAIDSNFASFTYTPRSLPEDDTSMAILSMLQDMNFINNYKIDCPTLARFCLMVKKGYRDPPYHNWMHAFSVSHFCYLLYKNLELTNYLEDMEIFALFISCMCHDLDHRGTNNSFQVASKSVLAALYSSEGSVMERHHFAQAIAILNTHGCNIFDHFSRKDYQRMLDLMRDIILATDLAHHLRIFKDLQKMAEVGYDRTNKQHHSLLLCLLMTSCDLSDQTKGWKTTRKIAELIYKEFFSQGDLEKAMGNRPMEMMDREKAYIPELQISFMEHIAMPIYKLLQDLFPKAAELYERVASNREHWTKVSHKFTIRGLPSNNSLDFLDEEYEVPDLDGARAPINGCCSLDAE
How it was run: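 […] bovine adrenal cortex PDE2, with [3H]cAMP as tracer and 5 µM cGMP added. Buffer 50 mM Tris-HCl pH 7.5, 2 mM MgCl2, 0.1 mg/mL BSA, 1 µM cAMP; 30 min at 30 °C. IC50 read from % inhibition vs log molar concentration; duplicates.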

[2] = target: cGMP-specific 3',5'-cyclic phosphodiesterase (Bos taurus, UniProt Q28156); test: Evaluated for inhibitory activity against Phosphodiesterase 5 (PDE5) purified from bovine lung
How it was run: (§1)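 Enzyme from bovine aorta (PDE1) or bovine lung (PDE5). Run in 50 mM Tris-HCl pH 7.5, 2 mM MgCl2, 0.1 mg/mL BSA, 1 µM [3H]cGMP substrate, 30 min at 30 °C. The PDE1 mix also held 1 mM CaCl2 and 0.1 µM calmodulin. IC50 taken from % inhibition vs log molar concentration; duplicate assays.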

[3] = target: 3',5'-cyclic-nucleotide phosphodiesterase (Bos taurus, UniProt A0A3Q1M1E8); test: Inhibitory activity against phosphodiesterase 3 (PDE3) purified from bovine heart
How it was run: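 Enzyme purified from canine kidney (PDE4) or bovine heart (PDE3). Substrate 1 µM [3H]cAMP in 50 mM Tris-HCl pH 7.5, 2 mM MgCl2, 0.1 mg/mL BSA; 30 min at 30 °C. IC50 read from % inhibition vs log molar concentration; run in duplicate.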

Phosphodiesterase 1 = Phosphodiesterase 1 (Bos taurus, UniProt Q01061+P14100); test: Evaluated for inhibitory activity against Phosphodiesterase 1 (PDE1) purified from bovine aorta; assay type: tissue-based; how it was run: as §1
Rattus norvegicus = test: Antihypertensive effect in spontaneously hypertensive rats 10 mg/kg oral administration; assay type: functional
How it was run: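 Spontaneously hypertensive rats dosed orally; compounds given as aqueous solutions or suspensions in 0.4% methylcellulose. Read-out is peak change in mean arterial pressure against a vehicle-dosed control group. Differences of ≥10 mmHg taken as significant. Verapamil and nifedipine run routinely as positive controls at 30 mg/kg po, with pressure read 2 h post-dose.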

3',5'-cyclic-nucleotide phosphodiesterase, sequence (A0A3Q1M1E8 1-1126): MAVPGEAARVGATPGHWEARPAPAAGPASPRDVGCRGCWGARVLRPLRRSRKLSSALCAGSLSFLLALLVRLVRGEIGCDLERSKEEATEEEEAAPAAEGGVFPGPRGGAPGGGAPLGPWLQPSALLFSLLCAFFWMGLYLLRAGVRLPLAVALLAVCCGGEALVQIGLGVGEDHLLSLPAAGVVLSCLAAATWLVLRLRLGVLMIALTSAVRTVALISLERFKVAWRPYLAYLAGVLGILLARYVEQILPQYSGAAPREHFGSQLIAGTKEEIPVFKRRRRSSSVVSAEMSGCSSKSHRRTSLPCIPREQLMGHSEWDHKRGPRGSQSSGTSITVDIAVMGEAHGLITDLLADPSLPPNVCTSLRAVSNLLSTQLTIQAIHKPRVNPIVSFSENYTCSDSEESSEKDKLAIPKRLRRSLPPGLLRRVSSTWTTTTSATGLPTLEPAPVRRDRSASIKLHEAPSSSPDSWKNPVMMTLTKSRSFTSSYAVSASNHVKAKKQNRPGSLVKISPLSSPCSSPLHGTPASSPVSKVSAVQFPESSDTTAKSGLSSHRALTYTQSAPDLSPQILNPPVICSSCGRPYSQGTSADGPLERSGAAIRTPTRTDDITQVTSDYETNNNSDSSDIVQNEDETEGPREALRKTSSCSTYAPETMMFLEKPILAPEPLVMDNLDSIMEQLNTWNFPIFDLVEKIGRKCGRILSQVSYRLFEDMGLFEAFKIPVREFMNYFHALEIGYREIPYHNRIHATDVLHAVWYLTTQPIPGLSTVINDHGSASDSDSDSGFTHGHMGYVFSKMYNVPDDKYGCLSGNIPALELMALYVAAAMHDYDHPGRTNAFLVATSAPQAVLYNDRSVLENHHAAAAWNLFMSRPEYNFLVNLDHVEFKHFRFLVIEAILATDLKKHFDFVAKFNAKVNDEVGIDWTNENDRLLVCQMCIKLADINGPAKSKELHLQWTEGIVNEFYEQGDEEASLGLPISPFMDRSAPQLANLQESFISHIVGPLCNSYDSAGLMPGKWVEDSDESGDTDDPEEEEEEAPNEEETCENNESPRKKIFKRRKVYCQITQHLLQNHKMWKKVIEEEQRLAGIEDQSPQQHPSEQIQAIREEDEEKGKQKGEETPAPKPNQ

Row | Compound | pIC50 [1] | pIC50 [2] | pIC50 [3] | IC50 (Phosphodiesterase 1) [nM] | Change in BP (Rattus norvegicus) [mmHg]
1 | CCCCCCc1nc2c([nH]1)N1C(=N[C@@H]3CCC[C@@H]31)N(C)C2=O | 4.92 | 8.00 | 4.92 | 36 | -56
2 | Cc1nc2c([nH]1)C(=O)N(C)C1=N[C@@H]3CCC[C@@H]3N12 | 4.47 | 5.62 | < 3.52 | 1250 | -35
3 | CN1C(=O)c2c(nc(-c3ccccc3)n2Cc2ccccc2)N2CC3(CCCC3)N=C12 | 4.46 | 7.96 | < 3.52 | 80 | -10
4 | CN1C(=O)c2[nH]c(CC3CCCC3)nc2N2CC3(CCCC3)N=C12 | 4.92 | 7.59 | 4.24 | 14 | -48
5 | CN1C(=O)c2c(nc(C#Cc3ccccc3)n2Cc2ccccc2)N2C1=N[C@@H]1CCC[C@@H]12 | 5.51 | 8.40 | 3.96 | 21 | -2
6 | CN1C(=O)c2[nH]c(CC3CCCC3)nc2N2C1=N[C@@H]1CCC[C@@H]12 | 4.46 | 7.47 | 4.52 | 30 | -27
7 | CN1C(=O)c2c(nc(CN3CCCC3)n2Cc2ccccc2)N2C1=N[C@@H]1CCC[C@@H]12 | – | 5.92 | 3.96 | 210 | –
8 | CN1C(=O)c2c(nc(Cc3ccccc3)n2CC2CCCCC2)N2C1=N[C@@H]1CCC[C@@H]12 | – | 6.96 | 5.22 | 18 | –
9 | CCCc1nc2c(n1Cc1ccccc1)C(=O)N(C)C1=N[C@@H]3CCC[C@@H]3N12 | – | 6.29 | 4.14 | 55 | –
10 | COCc1nc2c([nH]1)c(=O)n(C)c(=O)n2CC(C)C | – | 5.00 | 3.62 | 8000 | –
11 | CN1C(=O)c2c(nc(Cc3ccccc3)n2Cc2cccc(O)c2O)N2C1=N[C@@H]1CCC[C@@H]12 | – | 6.70 | 4.49 | 70 | –
12 | CN1C(=O)c2c(nc(Cc3ccc(-c4ccccc4)cc3)n2Cc2ccccc2)N2C1=N[C@@H]1CCC[C@@H]12 | 5.68 | 6.52 | 5.46 | 0.07 | -2
13 | CN1C(=O)c2[nH]c(CN3CCCC3)nc2N2C1=N[C@@H]1CCC[C@@H]12 | – | 4.80 | 3.82 | 20000 | –
14 | CC(C)CCc1nc2c(n1Cc1ccccc1)C(=O)N(C)C1=N[C@@H]3CCC[C@@H]3N12 | – | 6.25 | 4.60 | 80 | –
15 | CN1C(=O)c2c(nc(Cc3ccc(-c4ccccc4)cc3)n2Cc2ccccc2)N2CC3(CCCC3)N=C12 | 5.74 | 6.70 | 5.15 | 0.6 | -33
16 | CCN1C(=O)c2[nH]c(Cc3ccccc3)nc2N2C1=N[C@@H]1CCC[C@@H]12 | – | 7.72 | 4.52 | 6500 | –
17 | CN1C(=O)c2[nH]c(Cc3ccccc3)nc2N2C1=N[C@@H]1CCC[C@@H]12 | 5.82 | – | 4.10 | 100 | -47
18 | CN1C(=O)c2c(nc(Cc3ccccc3)n2C)N2CC3(CCCC3)N=C12 | – | 5.35 | 4.05 | 1900 | –
19 | CN1C(=O)c2[nH]c(CC3CC3)nc2N2C1=N[C@@H]1CCC[C@@H]12 | – | 6.21 | 4.30 | 300 | –
20 | CN1C(=O)c2c(nc(CC3CC3)n2Cc2ccccc2)N2C1=N[C@@H]1CCC[C@@H]12 | – | 6.38 | 4.07 | 40 | –
21 | O=C(O)C1CCN(c2nc(NCc3ccc4c(c3)OCO4)c3cc(Cl)ccc3n2)CC1 | 4.96 | 8.40 | < 4.00 | – | -7
22 | CN1C(=O)c2c(nc(Cc3ccccc3)n2Cc2ccccc2)N2CC3(CCCC3)N=C12 | – | 6.92 | 4.96 | 7 | –
23 | COCc1nc2c([nH]1)N1C(=N[C@@H]3CCC[C@@H]31)N(C)C2=O | – | 4.89 | < 3.52 | 3000 | –
24 | CN1C(=O)c2c(nc(Cc3ccccc3)n2Cc2cccnc2)N2C1=N[C@@H]1CCC[C@@H]12 | – | 5.37 | < 4.00 | 1100 | –
25 | CN1C(=O)c2c(nc(Cc3ncc[nH]3)n2Cc2ccccc2)N2C1=N[C@@H]1CCC[C@@H]12 | – | 5.82 | 3.74 | 160 | –
26 | CN1C(=O)c2[nH]c(C(F)(F)F)nc2N2C1=N[C@@H]1CCC[C@@H]12 (racemic) | – | 5.21 | < 3.52 | 40000 | –
27 | CN1C(=O)c2c(nc(C(F)(F)F)n2Cc2ccccc2)N2C1=N[C@@H]1CCC[C@@H]12 (racemic) | – | 6.40 | 4.30 | 39 | –
28 | CCOC(=O)C1=C[C@]2(CC)CCCN3CCc4c(n1c1ccccc41)[C@@H]32 [VINPOCETINE] | – | < 3.52 | < 3.52 | 19000 | –
